This note sets out measurements from ChEMBL document CHEMBL3867488 (ACS Med Chem Lett, 2016).

The test system of series [1] is Cynomolgus monkey. Description: In vivo agonist activity at LXR-beta in cynomolgus monkey assessed as ABCG1 gene induction by measuring total RNA level at 0.1 mg/ kg, po qd administered via gavage for 14 days measured 5 to 6 hrs post-dose. Type of series: functional, Macaca fascicularis. A digest of the protocol: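 Cynomolgus monkeys dosed daily for 14 days. ABCG1 mRNA induction measured in blood cells on day 14 and expressed as fold change. Plasma drug concentration taken about 5 h post-dose. Plasma triglycerides also measured against baseline, with significance by ANOVA.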

The target in series [2] is T1, Oxysterols receptor LXR-beta (Homo sapiens) (UniProt P55055).
T1 sequence (whole entry): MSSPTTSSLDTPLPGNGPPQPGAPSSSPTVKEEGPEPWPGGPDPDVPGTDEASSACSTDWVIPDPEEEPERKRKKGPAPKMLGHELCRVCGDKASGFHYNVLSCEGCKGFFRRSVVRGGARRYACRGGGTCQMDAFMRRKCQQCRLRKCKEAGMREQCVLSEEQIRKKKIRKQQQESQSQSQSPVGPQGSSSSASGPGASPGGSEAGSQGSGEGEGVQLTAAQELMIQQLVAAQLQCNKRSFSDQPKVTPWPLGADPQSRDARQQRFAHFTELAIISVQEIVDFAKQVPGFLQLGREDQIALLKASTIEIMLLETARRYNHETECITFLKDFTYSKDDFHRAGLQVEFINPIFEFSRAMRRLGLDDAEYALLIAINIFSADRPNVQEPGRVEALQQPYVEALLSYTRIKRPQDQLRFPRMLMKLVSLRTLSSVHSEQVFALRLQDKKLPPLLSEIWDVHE
Kind of series: Agonist activity at human LXR-beta expressed in African green monkey CV1 cells measured after 18 to 20 hrs by luciferase reporter gene assay relative to pan agonist 1-(2,4-difluorobenzyl)-2-oxo-6-(4-phenoxyphenyl)-4-(trifluoromethyl)-1,2-dihydropyridine-3-carbonitrile. The class given is cell-based. The conditions noted are these: CV-1.

Series [3] deals with T1, Oxysterols receptor LXR-beta (Homo sapiens). Description: Agonist activity at LXR-beta in human HeLa cells assessed as induction of ABCA1 by beta-galactosidase/luciferase reporter gene assay relative to control. The class given is cell-based. A digest of the protocol:
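HeLa cells carrying endogenous LXRα and LXRβ receptors, transfected with an ABCA1 LXREx3 reporter construct; agonist-driven reporter induction measured.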

Series [4] concerns the target Retinoic acid receptor RXR-alpha/oxysterols receptor LXR-beta (Homo sapiens, UniProt P55055). Kind of series: Displacement of [3H]-24,25-epoxycholesterol from human LXRbeta/RXRalpha expressed in baculovirus infected Sf9 cells by scintillation proximity analysis. The method, boiled down: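 Binding affinity measured using full-length LXRα–RXRα and LXRβ–RXRα heterodimers.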

Series [5] in a line: Plasma concentration in cynomolgus monkey at 1 mg/kg, po qd administered via gavage for 14 days measured after 5 hrs of last-dose by LC/MS/MS analysis. Type of series: ADME, organism-based, Macaca fascicularis. A digest of the protocol:
(§1)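 Cynomolgus monkeys dosed daily for 14 days. On day 14, plasma drug concentration was taken 5 h post-dose. Plasma triglycerides were expressed as % elevation over baseline, with significance tested by ANOVA (p < 0.05).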

Series [6] addresses T2, Oxysterols receptor LXR-beta (Homo sapiens, UniProt P55055).
T2 sequence (P55055 whole entry): T1 sequence (whole entry)
Description: Agonist activity at human LXR-beta expressed in African green monkey CV1 cells measured after 18 to 20 hrs by luciferase reporter gene assay. Type of series: cell-based, CV-1.

Series [7] concerns the target Albumin (Homo sapiens, UniProt P02768). Kind of series: Binding affinity to human serum albumin at 1 uM measured after 4 hrs by equilibrium dialysis method relative to control. Type of series: ADME. The conditions noted are these: isolated protein, 4 h, 1 µM.
Series [8] has as its target Alpha-1-acid glycoprotein 1 (Homo sapiens, UniProt P02763). Description: Binding affinity to human alpha-1-AGP at 1 uM measured after 4 hrs by equilibrium dialysis method relative to control. The class given is ADME. Conditions: isolated protein, 4 h, 1 µM.
Series [9] in a line: Effect on plasma triglyceride level in cynomolgus monkey at 0.1 mg/kg, po qd administered via gavage for 14 days measured after 24 hrs of last-dose relative to base line. Type of series: ADME, organism-based, Macaca fascicularis. The conditions noted are these: in vivo. The method, boiled down:
(§2)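 Cynomolgus monkeys dosed for 14 days, with groups at 0.1, 0.3 and 1 mg/kg. Plasma triglycerides expressed as percent change over baseline, with significance by ANOVA. Plasma drug exposure sampled 5 h post-dose. ABCG1 induction in blood cells monitored in the same animals.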

The species entered for series [10] is Macaca fascicularis. Kind of series: Agonist activity at LXR-beta in cynomolgus monkey whole blood assessed as ABCA1 gene induction by measuring ABCA1 mRNA level after 4 hrs by SYBR-Green dye-based Q-PCR analysis relative to control. The class given is tissue-based.
The target of series [11] is T3, Nuclear receptor subfamily 1 group I member 2 (Homo sapiens, UniProt O75469).
T3 sequence (O75469 whole entry): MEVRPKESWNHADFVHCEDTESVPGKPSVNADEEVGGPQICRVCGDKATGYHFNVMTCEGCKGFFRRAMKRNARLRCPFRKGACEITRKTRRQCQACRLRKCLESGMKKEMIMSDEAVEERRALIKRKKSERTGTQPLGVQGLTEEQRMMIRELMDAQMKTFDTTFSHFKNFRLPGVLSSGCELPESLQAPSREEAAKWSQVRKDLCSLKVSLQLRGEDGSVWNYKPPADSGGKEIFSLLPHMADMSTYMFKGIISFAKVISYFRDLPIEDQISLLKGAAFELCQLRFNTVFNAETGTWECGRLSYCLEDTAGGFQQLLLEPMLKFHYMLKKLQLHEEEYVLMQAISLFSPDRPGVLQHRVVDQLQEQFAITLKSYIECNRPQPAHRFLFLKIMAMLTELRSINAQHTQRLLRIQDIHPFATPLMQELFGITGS
Kind of series: Agonist activity at human PXR expressed in human HepG2 cells assessed as induction of CYP3A4 measured after 24 hrs by AlamarBlue dye-based luciferase reporter gene assay. The class given is cell-based.

A short description of series [12]: Effect on plasma triglyceride level in cynomolgus monkey at 0.3 mg/kg, po qd administered via gavage for 14 days measured after 24 hrs of last-dose relative to base line. The class given is ADME, organism-based, Macaca fascicularis. Conditions: in vivo. The method, boiled down:
as §2

In series [13] the target is T1, Oxysterols receptor LXR-beta (Homo sapiens). Kind of series: Agonist activity at LXR-beta in human whole blood assessed as ABCA1 gene induction by measuring ABCA1 mRNA level after 4 hrs by SYBR-Green dye-based Q-PCR analysis relative to pan agonist 2-(4-(5-(5-cyano-1-(2,4-difluorobenzyl)-6-oxo-4-(trifluoromethyl)-1,6-dihydropyridin-2-yl)thiophen-2-yl)-3-methylphenyl)acetic acid. Type of series: tissue-based.

A short description of series [14]: Plasma concentration in cynomolgus monkey at 0.1 mg/kg, po qd administered via gavage for 14 days measured after 5 hrs of last-dose by LC/MS/MS analysis. Type of series: ADME, organism-based, Macaca fascicularis. A digest of the protocol: as §1
The nature of series [15]: Effect on plasma triglyceride level in cynomolgus monkey at 1 mg/kg, po qd administered via gavage for 14 days measured after 24 hrs of last-dose relative to base line. The class given is ADME, organism-based, Macaca fascicularis. Conditions: in vivo. The method, boiled down: as §1
The nature of series [16]: Plasma concentration in cynomolgus monkey at 0.3 mg/kg, po qd administered via gavage for 14 days measured after 5 hrs of last-dose by LC/MS/MS analysis. Type of series: ADME, organism-based, Macaca fascicularis. The method, boiled down: as §1
A short description of series [17]: Half life in cynomolgus monkey at 3 mg/kg, iv administered as 10 mins infusion by LC/MS/MS analysis. Type of series: ADME, organism-based, Macaca fascicularis. Conditions: in vivo.
In series [18] the target is T2, Oxysterols receptor LXR-beta. Kind of series: Agonist activity at LXR-beta in human whole blood assessed as ABCA1 gene induction by measuring ABCA1 mRNA level after 4 hrs by SYBR-Green dye-based Q-PCR analysis. The class given is tissue-based.

Sequence of Retinoic acid receptor RXR-alpha/oxysterols receptor LXR-beta (P19793 whole entry, one chain of several): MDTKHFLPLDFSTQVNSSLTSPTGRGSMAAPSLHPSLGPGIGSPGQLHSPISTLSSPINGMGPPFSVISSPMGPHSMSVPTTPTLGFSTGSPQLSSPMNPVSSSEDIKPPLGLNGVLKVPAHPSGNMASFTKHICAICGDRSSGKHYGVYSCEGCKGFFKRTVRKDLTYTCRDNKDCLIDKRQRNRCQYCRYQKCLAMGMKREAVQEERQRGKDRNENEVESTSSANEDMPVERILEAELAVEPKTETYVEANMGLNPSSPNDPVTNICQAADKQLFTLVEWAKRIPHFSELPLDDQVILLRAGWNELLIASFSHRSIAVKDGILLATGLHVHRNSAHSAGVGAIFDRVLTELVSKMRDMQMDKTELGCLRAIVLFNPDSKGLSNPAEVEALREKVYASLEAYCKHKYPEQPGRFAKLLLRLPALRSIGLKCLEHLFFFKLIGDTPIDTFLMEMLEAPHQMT
Sequence of Albumin (P02768 whole entry): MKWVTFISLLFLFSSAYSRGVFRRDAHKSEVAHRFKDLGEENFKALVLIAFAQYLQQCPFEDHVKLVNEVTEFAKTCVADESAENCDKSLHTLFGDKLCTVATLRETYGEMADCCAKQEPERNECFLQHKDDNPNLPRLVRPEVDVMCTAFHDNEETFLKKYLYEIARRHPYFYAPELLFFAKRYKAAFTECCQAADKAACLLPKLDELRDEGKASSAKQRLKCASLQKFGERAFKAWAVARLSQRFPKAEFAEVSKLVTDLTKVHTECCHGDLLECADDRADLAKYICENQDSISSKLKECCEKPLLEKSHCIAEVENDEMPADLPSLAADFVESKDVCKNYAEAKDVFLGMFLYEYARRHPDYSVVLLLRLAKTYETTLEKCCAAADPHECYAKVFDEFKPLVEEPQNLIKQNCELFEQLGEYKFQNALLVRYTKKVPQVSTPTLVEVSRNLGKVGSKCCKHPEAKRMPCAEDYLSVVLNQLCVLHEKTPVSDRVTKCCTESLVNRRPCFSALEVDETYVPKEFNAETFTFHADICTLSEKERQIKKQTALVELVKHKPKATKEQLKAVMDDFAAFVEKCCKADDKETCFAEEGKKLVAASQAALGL
Sequence of Alpha-1-acid glycoprotein 1 (P02763 whole entry): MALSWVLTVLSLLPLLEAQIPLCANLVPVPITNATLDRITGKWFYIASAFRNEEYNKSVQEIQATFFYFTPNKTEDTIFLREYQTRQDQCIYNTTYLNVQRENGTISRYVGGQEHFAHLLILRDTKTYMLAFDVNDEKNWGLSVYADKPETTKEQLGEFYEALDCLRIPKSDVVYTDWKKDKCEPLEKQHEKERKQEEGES

On to `CC(C)(O)c1cn(-c2ccc(-c3cc(F)c(CO)c(S(C)(=O)=O)c3)cc2F)c(C(C)(C)c2c(Cl)cccc2Cl)n1` [BMS-852927], for which the “fold change (FC)” value in series [1] is listed as 4.7. In addition, the Efficacy in series [2] turned out to be 88%; in series [3] it was 29%; in [10], 32%; in series [13], 26%. In addition, the affinity in [4], expressed as Ki, was 12 nM. Further, the concentration at 5 h in series [5] amounted to 57 nM; in series [14] it was 7.5 nM; in series [16], 22 nM. Moreover, the EC50 came out at 24 nM in series [6], 1000 nM in series [11] and 9 nM in [18]. The PB in [7] worked out at 96.6%; in series [8], 97.3%. In addition, the figures for the Activity in series [9], in series [12] and in series [15] were 20%, 8% and 10%, respectively. In series [17], this compound gave a t1/2 of 12 h.
